Results: ChEMBL document CHEMBL5696442, “Discovery of type II inhibitors of TGFβ-activated kinase 1 (TAK1) and mitogen-activated protein kinase kinase kinase kinase 2 (MAP4K2)” (J Med Chem, 2015)
Calls of active or inactive are those of the source. The calls are words filed in the database; no cut-off is given here.

What was measured:
[1] = target: Platelet-derived growth factor receptor alpha (Homo sapiens) (UniProt P16234); assay: Inhibition of PDGFRA (unknown origin) at 1 uM by Ambit Kinomescan binding assay relative to control; values are per cent of control
[2] = target: Casein kinase I isoform delta (Homo sapiens) (UniProt P48730); assay: Inhibition of CSNK1D (unknown origin) at 1 uM by Ambit Kinomescan binding assay relative to control
Method in brief: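 In vitro ATP-site competition binding assay against a panel of over 420 kinases (KinomeScan), with compound tested at 10 or 1 μM.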

[3] = target: T1, DNA-PK/Ku70/Ku85 (Homo sapiens) (UniProt P78527+P12956+P13010); assay: Inhibition of DNAPK ATP labeling site harbouring GHDEREHPFLVKGGEDLR in human A-375 cells at 0.05 uM by KiNativ Profiling analysis relative to control; assay type: cell-based
[4] = target: T2, Mitogen-activated protein kinase kinase kinase 2 (Homo sapiens) (UniProt Q9Y2U5); assay: Inhibition of MAP3K2 K1 labeling site in human Huh-7 cells at 10 uM by KiNativ Profiling analysis relative to control; assay type: cell-based
T2 sequence (whole entry): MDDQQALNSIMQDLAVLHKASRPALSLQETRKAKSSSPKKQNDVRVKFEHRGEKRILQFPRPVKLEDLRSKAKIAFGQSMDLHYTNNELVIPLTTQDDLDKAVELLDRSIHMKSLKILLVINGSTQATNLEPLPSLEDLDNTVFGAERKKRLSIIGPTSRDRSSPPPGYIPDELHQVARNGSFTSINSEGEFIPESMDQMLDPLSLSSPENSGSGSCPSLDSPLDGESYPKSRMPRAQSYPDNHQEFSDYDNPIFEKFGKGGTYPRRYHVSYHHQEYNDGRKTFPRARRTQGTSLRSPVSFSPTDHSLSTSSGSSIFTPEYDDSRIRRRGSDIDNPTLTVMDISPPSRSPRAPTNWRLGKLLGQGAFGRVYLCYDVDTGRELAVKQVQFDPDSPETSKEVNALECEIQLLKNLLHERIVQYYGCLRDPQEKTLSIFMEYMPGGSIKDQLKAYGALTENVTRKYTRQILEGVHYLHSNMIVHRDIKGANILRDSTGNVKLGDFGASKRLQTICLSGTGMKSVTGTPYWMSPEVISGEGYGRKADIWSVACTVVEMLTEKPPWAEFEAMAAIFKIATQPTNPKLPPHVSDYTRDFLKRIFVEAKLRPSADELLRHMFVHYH

[5] = target: Epithelial discoidin domain-containing receptor 1 (Homo sapiens) (UniProt Q08345); assay: Inhibition of DDR1 (unknown origin) at 10 uM by Ambit Kinomescan binding assay; values are per cent of control
[6] = target: Cyclin-dependent kinase 14 (Homo sapiens) (UniProt O94921); assay: Inhibition of PFTAIRE1 Lys2 labeling site in human A-375 cells at 5 uM by KiNativ Profiling analysis relative to control
[7] = target: T1, DNA-PK/Ku70/Ku85 (Homo sapiens); assay: Inhibition of DNAPK ATP labeling site harbouring KGGSWIQEINVAEKNWYPR in human A-375 cells at 5 uM by KiNativ Profiling analysis relative to control; assay type: cell-based
[8] = Inhibition of MLK1/4 K2 labeling site in human Huh-7 cells at 1 uM by KiNativ Profiling analysis relative to control; settings: condition cancer
[9] = target: Activin receptor type-1-like (Homo sapiens) (UniProt P37023); assay: Inhibition of ACVRL1 (unknown origin) at 10 uM by Ambit Kinomescan binding assay
[10] = target: Serine/threonine-protein kinase WNK4 (Homo sapiens) (UniProt Q96J92); assay: Inhibition of Wnk4 Lys2 labeling site in human Huh-7 cells at 1 uM by KiNativ Profiling analysis relative to control; assay type: cell-based
[11] = target: Serine/threonine-protein kinase MARK2 (Homo sapiens) (UniProt Q7KZI7); assay: Inhibition of MARK2 Lys2 labeling site harbouring EVAIKIIDKTQLNPTSLQK in human Huh-7 cells at 1 uM by KiNativ Profiling analysis relative to control; assay type: cell-based
[12] = target: Ribosomal protein S6 kinase alpha-3 (Homo sapiens) (UniProt P51812); assay: Inhibition of RSK2 domain2 Lys2 labeling site harbouring TVEYLHAQGVVHRDLKPSNILYVDESGNPESIR in human Huh-7 cell lysate at 1 uM by KiNativ Profiling analysis relative to control; assay type: subcellular
[13] = target: T3, PAN2-PAN3 deadenylation complex subunit PAN3 (Homo sapiens) (UniProt Q58A45); assay: Inhibition of PAN3 Protein Kinase Domain labeling site in human Huh-7 cell lysate at 1 uM by KiNativ Profiling analysis relative to control; assay type: subcellular
T3 sequence (whole entry): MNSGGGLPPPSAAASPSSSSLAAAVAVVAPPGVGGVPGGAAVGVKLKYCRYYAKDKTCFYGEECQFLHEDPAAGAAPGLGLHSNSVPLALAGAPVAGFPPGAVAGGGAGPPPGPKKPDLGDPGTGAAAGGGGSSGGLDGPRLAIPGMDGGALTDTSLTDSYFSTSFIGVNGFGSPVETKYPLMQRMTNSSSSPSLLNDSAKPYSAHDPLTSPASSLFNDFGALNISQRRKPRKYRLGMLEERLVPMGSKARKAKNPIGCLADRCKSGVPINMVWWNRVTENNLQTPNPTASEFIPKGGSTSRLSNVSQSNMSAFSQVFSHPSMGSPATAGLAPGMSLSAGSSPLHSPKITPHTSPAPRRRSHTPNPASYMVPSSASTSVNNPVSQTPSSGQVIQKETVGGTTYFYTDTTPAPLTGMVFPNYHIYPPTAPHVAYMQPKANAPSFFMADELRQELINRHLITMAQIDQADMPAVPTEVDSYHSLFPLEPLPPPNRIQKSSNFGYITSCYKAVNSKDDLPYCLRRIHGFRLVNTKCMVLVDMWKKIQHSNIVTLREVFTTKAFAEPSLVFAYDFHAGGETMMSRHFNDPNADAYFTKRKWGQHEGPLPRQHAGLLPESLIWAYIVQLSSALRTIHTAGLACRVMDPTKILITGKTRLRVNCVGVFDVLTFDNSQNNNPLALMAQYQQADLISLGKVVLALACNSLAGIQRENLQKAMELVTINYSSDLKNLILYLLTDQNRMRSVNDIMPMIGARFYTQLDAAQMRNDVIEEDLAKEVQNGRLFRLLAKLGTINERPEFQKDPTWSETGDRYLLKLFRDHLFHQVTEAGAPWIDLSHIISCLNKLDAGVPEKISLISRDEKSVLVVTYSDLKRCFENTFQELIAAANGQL

Sequence of Cyclin-dependent kinase 14 (Homo sapiens) (O94921 whole entry, looked up): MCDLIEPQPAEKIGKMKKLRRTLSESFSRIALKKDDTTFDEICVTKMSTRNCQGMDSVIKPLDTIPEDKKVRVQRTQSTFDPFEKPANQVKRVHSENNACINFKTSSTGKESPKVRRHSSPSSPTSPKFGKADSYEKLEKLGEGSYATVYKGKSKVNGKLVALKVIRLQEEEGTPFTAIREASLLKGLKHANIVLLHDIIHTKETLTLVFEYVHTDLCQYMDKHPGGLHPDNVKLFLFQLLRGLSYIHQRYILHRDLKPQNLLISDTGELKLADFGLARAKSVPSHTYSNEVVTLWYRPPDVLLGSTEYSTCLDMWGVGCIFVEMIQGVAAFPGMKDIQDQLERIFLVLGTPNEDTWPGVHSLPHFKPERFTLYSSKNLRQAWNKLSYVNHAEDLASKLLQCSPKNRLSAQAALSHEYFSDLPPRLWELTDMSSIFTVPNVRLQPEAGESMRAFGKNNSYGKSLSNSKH
Sequence of Platelet-derived growth factor receptor alpha (Homo sapiens) (P16234 whole entry, canonical isoform): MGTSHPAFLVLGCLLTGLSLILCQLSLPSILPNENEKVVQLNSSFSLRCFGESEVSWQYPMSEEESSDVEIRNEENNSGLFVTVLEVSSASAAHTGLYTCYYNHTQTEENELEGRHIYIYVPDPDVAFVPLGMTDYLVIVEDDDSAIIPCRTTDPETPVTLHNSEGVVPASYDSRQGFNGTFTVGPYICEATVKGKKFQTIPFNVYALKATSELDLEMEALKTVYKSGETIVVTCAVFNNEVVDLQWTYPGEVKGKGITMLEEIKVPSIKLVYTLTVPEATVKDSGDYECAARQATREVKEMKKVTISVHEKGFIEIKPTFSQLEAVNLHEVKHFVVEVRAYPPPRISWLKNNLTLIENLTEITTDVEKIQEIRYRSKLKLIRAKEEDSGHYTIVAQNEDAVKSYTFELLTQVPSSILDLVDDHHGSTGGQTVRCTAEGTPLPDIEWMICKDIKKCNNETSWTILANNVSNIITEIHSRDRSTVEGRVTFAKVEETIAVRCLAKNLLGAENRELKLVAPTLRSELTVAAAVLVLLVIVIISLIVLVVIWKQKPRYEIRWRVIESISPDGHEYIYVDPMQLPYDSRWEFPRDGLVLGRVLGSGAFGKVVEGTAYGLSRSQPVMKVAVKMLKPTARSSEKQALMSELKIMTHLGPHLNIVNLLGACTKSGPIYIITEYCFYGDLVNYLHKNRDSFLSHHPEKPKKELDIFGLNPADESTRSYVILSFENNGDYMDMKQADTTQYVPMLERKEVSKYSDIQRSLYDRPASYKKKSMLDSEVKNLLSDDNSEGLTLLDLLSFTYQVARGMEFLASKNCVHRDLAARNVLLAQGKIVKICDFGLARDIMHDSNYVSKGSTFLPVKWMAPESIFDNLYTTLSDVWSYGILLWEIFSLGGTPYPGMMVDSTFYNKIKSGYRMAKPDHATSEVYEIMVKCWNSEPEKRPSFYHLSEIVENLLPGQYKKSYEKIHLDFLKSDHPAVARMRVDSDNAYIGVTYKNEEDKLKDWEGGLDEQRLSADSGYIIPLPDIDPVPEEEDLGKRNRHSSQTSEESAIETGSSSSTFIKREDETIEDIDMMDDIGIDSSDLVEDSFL
Sequence of Serine/threonine-protein kinase WNK4 (Homo sapiens) (Q96J92 whole entry): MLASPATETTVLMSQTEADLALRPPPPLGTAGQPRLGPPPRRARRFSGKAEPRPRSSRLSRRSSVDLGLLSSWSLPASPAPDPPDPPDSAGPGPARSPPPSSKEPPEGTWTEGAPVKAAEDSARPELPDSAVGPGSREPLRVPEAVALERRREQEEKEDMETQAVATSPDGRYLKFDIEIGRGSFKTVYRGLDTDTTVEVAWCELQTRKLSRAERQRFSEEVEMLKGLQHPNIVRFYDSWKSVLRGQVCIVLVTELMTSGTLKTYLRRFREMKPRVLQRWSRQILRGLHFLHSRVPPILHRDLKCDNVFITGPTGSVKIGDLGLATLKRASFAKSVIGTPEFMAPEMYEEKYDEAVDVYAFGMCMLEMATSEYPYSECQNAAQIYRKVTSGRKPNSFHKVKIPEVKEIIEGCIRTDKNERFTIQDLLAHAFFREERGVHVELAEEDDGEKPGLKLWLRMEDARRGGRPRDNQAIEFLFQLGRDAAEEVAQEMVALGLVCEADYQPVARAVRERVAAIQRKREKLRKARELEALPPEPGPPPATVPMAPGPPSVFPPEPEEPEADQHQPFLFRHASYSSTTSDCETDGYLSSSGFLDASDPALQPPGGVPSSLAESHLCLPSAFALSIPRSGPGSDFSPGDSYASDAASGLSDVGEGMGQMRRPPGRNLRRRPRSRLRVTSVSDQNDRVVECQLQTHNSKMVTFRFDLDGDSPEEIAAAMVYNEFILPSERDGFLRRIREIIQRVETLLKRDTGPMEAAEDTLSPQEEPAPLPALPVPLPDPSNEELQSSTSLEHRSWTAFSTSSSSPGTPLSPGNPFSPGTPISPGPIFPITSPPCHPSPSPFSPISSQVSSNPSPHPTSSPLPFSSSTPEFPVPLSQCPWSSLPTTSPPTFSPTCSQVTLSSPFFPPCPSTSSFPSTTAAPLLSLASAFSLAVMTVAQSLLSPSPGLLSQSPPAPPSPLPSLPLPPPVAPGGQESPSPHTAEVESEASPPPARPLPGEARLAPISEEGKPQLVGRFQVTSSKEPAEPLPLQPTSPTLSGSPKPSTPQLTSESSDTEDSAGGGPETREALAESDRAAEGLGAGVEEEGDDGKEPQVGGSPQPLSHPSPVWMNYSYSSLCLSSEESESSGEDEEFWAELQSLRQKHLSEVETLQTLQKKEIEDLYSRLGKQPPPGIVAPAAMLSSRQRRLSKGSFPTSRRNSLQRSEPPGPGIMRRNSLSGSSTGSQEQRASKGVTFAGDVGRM
Sequence of Ribosomal protein S6 kinase alpha-3 (Homo sapiens) (P51812 whole entry, the tested form may be a part): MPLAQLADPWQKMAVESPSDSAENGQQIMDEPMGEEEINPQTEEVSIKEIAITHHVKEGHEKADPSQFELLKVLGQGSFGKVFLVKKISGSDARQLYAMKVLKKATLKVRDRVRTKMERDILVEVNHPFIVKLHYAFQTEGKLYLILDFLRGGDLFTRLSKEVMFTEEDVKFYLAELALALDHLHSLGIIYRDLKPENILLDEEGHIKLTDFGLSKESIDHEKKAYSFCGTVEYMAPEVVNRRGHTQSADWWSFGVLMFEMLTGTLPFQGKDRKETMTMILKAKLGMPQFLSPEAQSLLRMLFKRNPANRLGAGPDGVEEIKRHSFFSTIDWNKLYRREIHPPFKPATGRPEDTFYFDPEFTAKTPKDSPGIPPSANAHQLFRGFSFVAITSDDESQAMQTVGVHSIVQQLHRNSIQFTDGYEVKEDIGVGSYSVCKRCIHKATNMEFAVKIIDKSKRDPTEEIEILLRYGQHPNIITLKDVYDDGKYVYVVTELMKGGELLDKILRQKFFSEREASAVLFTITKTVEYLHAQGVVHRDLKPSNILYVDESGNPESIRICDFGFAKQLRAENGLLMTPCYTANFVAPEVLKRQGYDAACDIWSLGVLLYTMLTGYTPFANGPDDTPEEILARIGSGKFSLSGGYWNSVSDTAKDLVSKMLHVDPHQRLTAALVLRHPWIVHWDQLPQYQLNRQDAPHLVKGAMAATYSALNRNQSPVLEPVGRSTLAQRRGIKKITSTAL
Sequence of Serine/threonine-protein kinase MARK2 (Homo sapiens) (Q7KZI7 whole entry, the tested form may be a part): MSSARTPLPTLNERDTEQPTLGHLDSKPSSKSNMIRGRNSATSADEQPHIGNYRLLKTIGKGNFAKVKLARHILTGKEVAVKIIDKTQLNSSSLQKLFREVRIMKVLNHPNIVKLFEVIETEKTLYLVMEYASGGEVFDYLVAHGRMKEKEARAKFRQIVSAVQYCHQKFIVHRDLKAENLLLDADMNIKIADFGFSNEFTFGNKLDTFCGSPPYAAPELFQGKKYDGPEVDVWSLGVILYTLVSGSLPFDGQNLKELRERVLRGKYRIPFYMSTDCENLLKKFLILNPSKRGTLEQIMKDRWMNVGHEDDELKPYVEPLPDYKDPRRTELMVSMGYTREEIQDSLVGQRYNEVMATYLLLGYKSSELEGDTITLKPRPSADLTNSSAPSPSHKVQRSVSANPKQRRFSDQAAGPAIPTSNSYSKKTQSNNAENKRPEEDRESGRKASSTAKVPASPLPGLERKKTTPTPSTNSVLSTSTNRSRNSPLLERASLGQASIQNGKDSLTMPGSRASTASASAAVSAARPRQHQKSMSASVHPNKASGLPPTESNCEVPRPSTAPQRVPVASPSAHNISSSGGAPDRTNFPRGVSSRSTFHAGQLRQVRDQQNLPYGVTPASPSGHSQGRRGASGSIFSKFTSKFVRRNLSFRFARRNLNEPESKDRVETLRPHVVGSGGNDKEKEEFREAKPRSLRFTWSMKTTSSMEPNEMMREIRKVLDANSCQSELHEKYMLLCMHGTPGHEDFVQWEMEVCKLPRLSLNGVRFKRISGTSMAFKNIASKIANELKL
Sequence of Casein kinase I isoform delta (Homo sapiens) (P48730 whole entry, looked up, canonical isoform): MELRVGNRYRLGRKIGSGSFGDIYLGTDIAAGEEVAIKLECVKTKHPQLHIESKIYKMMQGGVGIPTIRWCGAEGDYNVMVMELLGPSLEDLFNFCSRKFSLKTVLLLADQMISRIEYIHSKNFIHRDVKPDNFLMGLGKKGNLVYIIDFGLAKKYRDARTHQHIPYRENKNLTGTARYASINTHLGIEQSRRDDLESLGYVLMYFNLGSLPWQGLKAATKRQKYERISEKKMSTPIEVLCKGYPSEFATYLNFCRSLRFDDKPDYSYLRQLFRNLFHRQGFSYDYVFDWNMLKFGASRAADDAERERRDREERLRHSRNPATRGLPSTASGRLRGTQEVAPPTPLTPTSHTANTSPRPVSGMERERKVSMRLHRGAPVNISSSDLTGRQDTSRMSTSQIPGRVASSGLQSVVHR

SMILES: CCN1CCN(Cc2ccc(NC(=O)c3ccc(C)c(/C=C/c4cnc5[nH]ccc5c4OC)c3)cc2C(F)(F)F)CC1
- residual activity [1]: 2.6%
- inhibition [2]: 84%
- inhibition [3]: 21.3%

SMILES: CCN1CCN(Cc2ccc(NC(=O)c3ccc(C)c(Oc4ccnc5[nH]ccc45)c3)cc2C(F)(F)F)CC1
- inhibition [4]: 31.6%
- percent of control [5]: 0.05%
- inhibition [6]: 77.8%
- inhibition [7]: 7.9%
- inhibition at 1 µM [8]: 1.5%
- inhibition [9]: inactive

SMILES: CNc1cc(Oc2cc(C(=O)Nc3cc(N4CCN(C)CC4)cc(C(F)(F)F)c3)ccc2C)ncn1
- inhibition [10]: 44.2%
- inhibition [11]: 11.3%
- inhibition [12]: 11.6%
- inhibition [13]: -2.9%
